Screening data (PubChem)
PHOSPHO1 inh – inhibitors of human PHOSPHO1 phosphatase; AID 1565; Q8TCT1; recombinant PHOSPHO1, absorbance phosphatase assay; 290,000 compounds, 1.1% hits; inhibition, % at 13.3 µM; in the data active = inhibition above about 60%
IDE act – activators of human insulin-degrading enzyme in cells. P14735. HEK cells, FAbeta-B cleavage, fluorescence polarization; 0% vehicle, 100% cell-free pure enzyme wells. activation, % at 5.96 µM. 340,000 compounds, 0.073% hits. AID 493087;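 active = activation above the mean of all tested compounds plus 3 SD, set per screening campaign, cut at about 17% in these data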
UBC13 inh – inhibitors of human UBC13 polyubiquitin chain formation; AID 485273; TR-FRET; inhibition, % at 20 µM; 330,000 compounds, 0.47% hits; in the data active = inhibition above about 45%, passing the limit was not always enough
Target sequence (P61088 whole entry, looked up): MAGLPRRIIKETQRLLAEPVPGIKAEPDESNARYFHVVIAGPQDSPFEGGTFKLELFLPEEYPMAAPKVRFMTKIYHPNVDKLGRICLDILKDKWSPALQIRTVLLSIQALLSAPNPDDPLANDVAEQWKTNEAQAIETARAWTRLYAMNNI
IDE cell inh – inhibitors of human insulin-degrading enzyme in cells. P14735. HEK cells, FAbetaB cleavage, fluorescence polarization. inhibition, % at 5.59 µM. 320,000 compounds, 0.41% hits. AID 434962;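 active = percent inhibition above the average of all tested compounds plus 3 SD, set per screening campaign, cut at about 16% in these data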;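 also: IDE supplied by intact live HEK cells; FP after avidin binding of uncleaved biotin substrate so inhibition keeps polarization high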
proCasp3 act – activates human procaspase-3. AID 463141. P42574. recombinant procaspase-3 D3A, Ac-DEVD-pNA absorbance 405 nm. 330,000 compounds, 0.11% hits. activation, % at 8.5 µM;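 active = activation above the mean of all tested compounds plus 3 SD, cut at about 21% in these data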
Target sequence (P42574 whole entry D9A/D28A/D175A): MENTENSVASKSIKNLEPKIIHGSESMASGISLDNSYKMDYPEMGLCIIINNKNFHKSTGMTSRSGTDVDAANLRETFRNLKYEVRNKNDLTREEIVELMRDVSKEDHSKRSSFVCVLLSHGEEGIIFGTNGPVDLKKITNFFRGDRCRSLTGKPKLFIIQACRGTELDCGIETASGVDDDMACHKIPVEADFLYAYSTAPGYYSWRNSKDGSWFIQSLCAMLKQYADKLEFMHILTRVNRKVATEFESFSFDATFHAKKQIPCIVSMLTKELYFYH
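System: Procaspase-3 D3A mutant. Medium: Zinc-free 300 mM NaCl, 50 mM HEPES, 0.01% Triton X-100. Schedule: 1 h preincubation plus 2 h reaction at 25 °C. Measured by: 405 nm absorbance of p-nitroaniline, reads at 0 and 120 min. Read-out: percent activation relative to control range.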
proCasp7 act – counter-screen: procaspase-7 (human) activation | P55210 | recombinant procaspase-7, Ac-DEVD-pNA absorbance 405 nm; D23A/D198A/D206A triple mutant, cannot self-cleave; scale: DMSO 0, 5 µM enzyme 100 | activation, % at 8.5 µM | 330,000 compounds, 0.093% hits | AID 463210;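 active = percent activation above the screen-wide mean plus 3 SD, cut at about 25% in these data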
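Assay system – Uncleavable procaspase-7 mutant enzyme · Quantity – 2 µM procaspase-7 mutant as dispensed · Times – 1 h preincubation, 2 h reaction · Dosing – single nominal 8.5 µM compound dose, 0.8% DMSO final · Buffer or medium – Zinc-free 50 mM HEPES buffer, pH 7.4, with NaCl and Triton X-100 · Detection – Epi-absorbance of released pNA at 405 nm, two timepoints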
IDE cell inh cf – confirmation of human insulin-degrading enzyme inhibitors in cells; shares compounds with IDE cell inh; HEK cells, FAbetaB cleavage, fluorescence polarization; inhibition, % at 5.59 µM; 1,200 compounds, 51% hits;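 active = mean inhibition across triplicate wells above the cutoff set by the earlier primary insulin-degrading enzyme screen, cut at about 16% in these data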
HEK cytotox – HEK cell cytotoxicity, counter-screen for IDE inhibitors; HEK293 cytotoxicity, ATP luminescence; AID 449730; shares compounds with IDE cell inh; inhibition, % at 5.59 µM; 1,200 compounds, 28% hits; in the data active = inhibition above about 22%
Numbers stand for hits. Shown are actives, neighbours in structure and some others; about 1.9% of the full set was active somewhere.

`COc1ccc(-c2oc3ccccc3c2C#Cc2cncn2C)cc1` gave IDE act inactive, UBC13 inh inactive, IDE cell inh inactive, proCasp3 act inactive and proCasp7 act inactive.
Screening Cc1cc([N+](=O)[O-])nn1CC(=O)N/N=C/c1ccccc1F returned PHOSPHO1 inh inactive, IDE act inactive, UBC13 inh inactive, IDE cell inh inactive, proCasp3 act inactive and proCasp7 act inactive.
O=C(/C=C/c1ccc(N2CCC(c3ccccc3)=N2)cc1)c1ccccc1 was read as PHOSPHO1 inh inactive, UBC13 inh inactive, IDE cell inh 112, proCasp3 act inactive, proCasp7 act inactive, IDE cell inh cf 63 and HEK cytotox inactive.
For COc1ccc(C2=C/C(=C\c3ccccc3OC(C)=O)C(=O)O2)cc1 the results were PHOSPHO1 inh inactive, IDE act inactive, UBC13 inh inactive, IDE cell inh inactive, proCasp3 act inactive and proCasp7 act inactive.
`Cc1ccc2c(c1)c(/C=C/c1cc[n+](C)cc1)c(C)n2C` gave PHOSPHO1 inh inactive, IDE act inactive and UBC13 inh inactive.
`COC(=O)C1=C(C)N(c2ccc(F)cc2)/C(=C/c2ccc(O)cc2)C1=O` gave PHOSPHO1 inh inactive, IDE act inactive, UBC13 inh inactive, IDE cell inh 20, proCasp3 act inactive, proCasp7 act inactive, IDE cell inh cf 76 and HEK cytotox inactive.
For Cc1ccc(OCCSc2nnc(-c3ccncc3)n2C)cc1 the results were PHOSPHO1 inh inactive, IDE act inactive, UBC13 inh inactive, IDE cell inh 36, proCasp3 act inactive, proCasp7 act inactive, IDE cell inh cf inactive and HEK cytotox inactive.
Screening CN1CCc2c(sc(NC(=O)c3ccc(S(=O)(=O)N4CCCCCC4)cc3)c2C(N)=O)C1 returned PHOSPHO1 inh inactive, IDE act inactive, UBC13 inh inactive, IDE cell inh 25, proCasp3 act inactive, proCasp7 act inactive, IDE cell inh cf inactive and HEK cytotox inactive.
COc1cccc(CNC(=O)CCc2ccc(OC)c(OC)c2)c1 was read as PHOSPHO1 inh inactive, IDE act inactive, UBC13 inh inactive, IDE cell inh inactive, proCasp3 act inactive and proCasp7 act inactive.
`Cc1c(OC(C)C(=O)NCc2ccccn2)ccc2c3c(c(=O)oc12)CCC3` (stereo unspecified) gave PHOSPHO1 inh inactive, IDE act inactive, UBC13 inh inactive, IDE cell inh inactive, proCasp3 act inactive and proCasp7 act inactive.
`CCOC(=O)c1c(C)[nH]c(N=Nc2ccccc2C)c1C` gave PHOSPHO1 inh inactive, IDE act inactive, UBC13 inh inactive, IDE cell inh inactive, proCasp3 act inactive and proCasp7 act inactive.
`Cc1cccc(C(=O)Nc2cc(Cl)ccc2-n2cncn2)c1[N+](=O)[O-]` gave IDE act inactive, UBC13 inh inactive, IDE cell inh inactive, proCasp3 act inactive and proCasp7 act inactive.
`CC(=O)c1sc(NC(=O)C(C)C)nc1C` gave PHOSPHO1 inh inactive, IDE act inactive, UBC13 inh inactive, IDE cell inh inactive, proCasp3 act inactive and proCasp7 act inactive.
For Cc1ccc(/C=N\NC(=O)/C(=C\Nc2nccc(C)n2)NC(=O)c2ccccc2)cc1 the results were PHOSPHO1 inh inactive, IDE act inactive, UBC13 inh inactive, IDE cell inh 26, proCasp3 act inactive, proCasp7 act inactive, IDE cell inh cf 31 and HEK cytotox inactive.
`O=C(NC1CC1)c1ccc(NC(=O)C2CCC2)cc1` gave IDE act inactive.
Cc1cc(C)c2c(=O)n(CC(=O)Nc3cccc(Cl)c3C)sc2n1 was read as PHOSPHO1 inh inactive, IDE act inactive, UBC13 inh inactive, IDE cell inh 40, proCasp3 act inactive, proCasp7 act inactive, IDE cell inh cf inactive and HEK cytotox 79.
COc1ccc(C2C=C(Nc3ccccc3)C(=O)N2c2ccccc2)cc1OC (stereo unspecified) was read as PHOSPHO1 inh inactive, IDE act inactive, UBC13 inh inactive, IDE cell inh 17, proCasp3 act inactive, proCasp7 act inactive, IDE cell inh cf inactive and HEK cytotox 23.
For COc1cc(OC)cc(C(=O)NCC2CCCN(C(=O)c3csc(C(C)C)n3)C2)c1 (stereo unspecified) the results were PHOSPHO1 inh inactive, IDE act inactive and UBC13 inh inactive.
CCOc1ccc(/C=N/NC(=O)c2nnn(-c3nonc3N)c2-c2ccc(OCC)cc2)cc1 was read as PHOSPHO1 inh inactive, IDE act inactive, UBC13 inh inactive, IDE cell inh 22, proCasp3 act inactive, proCasp7 act inactive, IDE cell inh cf inactive and HEK cytotox inactive.
For CCN(CC)c1ccc(/C=C(\C#N)C(N)=S)cc1 the results were PHOSPHO1 inh inactive, IDE act inactive, UBC13 inh inactive, IDE cell inh 22, proCasp3 act inactive, proCasp7 act inactive, IDE cell inh cf inactive and HEK cytotox inactive.
For Cc1cccc(N2CCN(C(=O)CCCn3c(=O)c4cccn4c4cccnc43)CC2)c1C the results were PHOSPHO1 inh inactive, IDE act inactive, UBC13 inh inactive, IDE cell inh 25, proCasp3 act inactive, proCasp7 act inactive, IDE cell inh cf inactive and HEK cytotox 23.
CC(C(=O)NCc1ccc(Cl)cc1)n1cccc1C(=O)c1ccccc1 (stereo unspecified) was read as PHOSPHO1 inh inactive, IDE act inactive, UBC13 inh inactive, IDE cell inh inactive, proCasp3 act inactive and proCasp7 act inactive.
`CC(=O)c1ccc(OCC(=O)Nc2ccc(N3CCCCC3)cc2)cc1` gave IDE act inactive, UBC13 inh inactive, IDE cell inh inactive, proCasp3 act inactive and proCasp7 act inactive.
For CCN(CC)c1ccc(/C=C2\C(=O)c3ccc(C(=O)O)cc3C2=O)cc1 the results were PHOSPHO1 inh inactive, IDE act inactive, IDE cell inh 141, proCasp3 act inactive, proCasp7 act inactive, IDE cell inh cf 26 and HEK cytotox inactive.
`Cc1nn(CC(=O)NC(=O)c2ccccc2)c(C)c1[N+](=O)[O-]` gave IDE act inactive, UBC13 inh inactive, IDE cell inh inactive, proCasp3 act inactive and proCasp7 act inactive.
Screening COc1ccc(S(=O)(=O)N2CCN(C(=O)CCNC(=O)c3ccccc3Cl)CC2)cc1 returned IDE act inactive, UBC13 inh inactive, IDE cell inh inactive, proCasp3 act inactive and proCasp7 act inactive.
